The list is not random: actives were taken first. Their share in the collection is about 9.2%.
ERa SRC1 inh: ER-alpha (human) coactivator binding inhibition | P03372 | TR-FRET ER-alpha LBD / SRC-1 peptide, estradiol-bound | inhibition, % at 25.6 µM | hit rate 1.7% among 86,000; in the data active means inhibition above about 50%
Target sequence (P03372 whole entry, looked up, the tested form may be a part): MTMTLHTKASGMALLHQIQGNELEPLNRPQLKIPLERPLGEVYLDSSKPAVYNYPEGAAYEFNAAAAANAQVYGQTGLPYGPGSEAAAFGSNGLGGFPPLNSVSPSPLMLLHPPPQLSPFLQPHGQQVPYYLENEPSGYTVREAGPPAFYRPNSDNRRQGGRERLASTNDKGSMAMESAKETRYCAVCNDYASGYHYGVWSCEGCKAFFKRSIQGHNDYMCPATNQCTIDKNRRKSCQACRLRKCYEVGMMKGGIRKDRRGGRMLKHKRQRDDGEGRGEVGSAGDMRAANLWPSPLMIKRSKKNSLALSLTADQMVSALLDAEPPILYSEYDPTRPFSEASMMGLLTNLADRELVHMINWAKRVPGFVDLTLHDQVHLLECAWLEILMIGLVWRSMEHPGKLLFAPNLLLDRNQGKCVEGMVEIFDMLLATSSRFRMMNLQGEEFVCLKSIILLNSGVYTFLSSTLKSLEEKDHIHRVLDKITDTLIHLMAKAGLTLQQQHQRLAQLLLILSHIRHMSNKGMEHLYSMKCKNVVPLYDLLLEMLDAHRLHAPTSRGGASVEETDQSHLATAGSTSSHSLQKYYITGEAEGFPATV
Fibroblast inh: blocks proliferation of human lung fibroblasts | viability, % at 10 µM | LL 47 human lung fibroblast viability, ATP luminescence; active compounds read low | hit rate 1.1% among 85,000;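 active means viability at or below 50% in the single dose screen; inactive means viability above 50%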;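 further: compound exposure lasted 72 h before the ATP readout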
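Signal: luminescent ATP detection, CellTiter-Glo; assay system: LL 47 human lung fibroblasts; input: 1,150 cells/well; incubation: overnight cell rest, 72 h compound treatment at 37 °C; measure: % viability versus median cells-only luminescence; medium: IMEM growth medium with 15% fetal bovine serum; dosing: compound addition at 0.1% DMSO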
HUVEC inhibit: inhibitors of human endothelial cell proliferation | hit rate 1.1% among 86,000 | AID 648 | HUVEC proliferation, CellTiter-Glo luminescence, 72 h; active compounds read low | viability, % at 10 µM (by protocol);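 active means viability at or below 30%; inactive means viability above 30%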
ERa coact pot: ER-alpha (human) coactivator binding potentiation; hit rate 1.3% among 86,000; P03372; TR-FRET ERalpha-LBD/SRC-Cy5 coactivator binding, 2 h; 100 = basal binding, no effect; coactivator binding (% of control), % at 25.6 µM; in the data active means activity above about 200%;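 further: binding measured in presence of low estradiol as agonist stimulus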
ERb coact inh: blocks coactivator binding to human estrogen receptor beta; TR-FRET ER-beta LBD / SRC1-Cy5 peptide binding; receptor agonist-loaded with 1 µM estradiol; inhibition, % at 25.6 µM; hit rate 1.3% among 86,000;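 active means compounds whose percent inhibition of the receptor-coactivator binding signal exceeds about 50% in the single-dose screen, limit read from the data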
H69AR inhibit: blocks growth of human H69AR lung tumor cells | H69AR lung tumor viability, ATP luminescence, 72 h; active compounds read low | hit rate 6% among 85,000 | viability, % at 10 µM;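 active means viability at or below 40%; inactive means viability above 40%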;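 further: multidrug resistant small cell line overexpressing MRP-1 efflux transporter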
Hits are given with their value; n = inactive; x = not tested or not shown; [ ] = remark or other dose.

SMILES	ERa SRC1 inh	Fibroblast inh	HUVEC inhibit	ERa coact pot	ERb coact inh	H69AR inhibit
CCCc1nc2ccccc2c(=O)n1NC(=O)c1c(O)c2cccc3c2n(c1=O)CCC3	n	n	n	n	n	18
COc1ccc(-c2nc(NC(=O)C3CCN(c4nc5ccccc5o4)CC3)sc2C)cc1	n	n	n	n	n	32
COC(=O)c1ccc2c(=O)n(CCCCCC(=O)NCc3ccccc3)c(=O)[nH]c2c1	84.7[fluorescence artefact?]	n	n	n	52.4[fluorescence artefact?]	n
CC1CCC2(CC1)C(Nc1cccc(Cl)c1)=NC(=S)N2CC#N (configuration not stated)	n	n	n	n	n	n
O=C(c1cccc(C(F)(F)F)c1)N1CCOC12CCN(c1ncc(C(F)(F)F)cc1Cl)CC2	n	n	n	n	n	n
CC(C)(C)C(=O)/C=c1\[nH]c(=O)/c(=C\c2ccc(F)cc2)s1	n	n	n	n	n	18
Cc1ccc2[nH]c(=O)c(-c3noc(-c4ccncc4)n3)cc2c1	n	n	n	n	n	n
CC(C)CCNC(=O)C(c1ccncc1)N(Cc1cccs1)C(=O)Cn1nnc(-c2ccc(F)cc2)n1 (configuration not stated)	n	n	n	n	n	40.0
CC(C)c1ccc(CN2CCC(C(=O)NCc3cccnc3)CC2)cc1	n	n	n	n	n	n
Cc1onc(-c2ccccc2Cl)c1C(=O)N1CCc2ccccc21	n	n	n	n	n	n
CCOC(=O)C1=C(N)n2c(s/c(=C\c3ccco3)c2=O)=C(C(=O)OCC)C1c1ccco1 (configuration not stated)	n	29	29	n	n	27
CCOc1ccc(S(=O)(=O)NCc2ccco2)c2ccccc12	n	n	n	n	n	n
CCCCCn1c(SCc2cccc(C)c2)nc2c1c(=O)[nH]c(=O)n2C	n	n	n	n	n	n
Cc1ccc(S(=O)(=O)N2CCN(S(=O)(=O)N(C)C)CC2)c(C)c1	n	n	n	n	n	n
Cc1cc(NC(=O)CSc2nnc(-c3ccco3)o2)no1	n	n	n	255[fluorescence artefact?]	n	x
CC(=O)N(Cc1ccc(F)cc1)C1=C(NCCc2ccccc2)C(=O)c2ccccc2C1=O	n	1.8	4.3	n	n	1.2
O=C1CCCN1c1cc(Cl)ccc1Cl	n	n	n	n	n	n
COc1ccc(C(=O)Nc2cc(C)c3c(=O)oc4ccccc4c3n2)cc1	53.0[fluorescence artefact?]	n	n	n	n	38.7
CCN(CC)CCN1C(=O)c2oc3ccccc3c(=O)c2C1c1ccccc1 (configuration not stated)	n	n	n	n	n	x
N=c1c2c(-c3ccccc3)c(-c3ccccc3)n(Cc3ccco3)c2ncn1CCO	n	n	n	n	n	17
CCOc1ccc2nc(NC(=O)Cn3cnc4c3c(=O)n(C)c(=O)n4C)sc2c1	n	n	n	n	n	n
Cc1noc(C)c1COc1ccc(C(=O)OCC(=O)Nc2ccc3ccccc3c2)cc1	n	n	n	n	n	n
Cc1ccc(S(=O)(=O)Nc2c(C)n(C)n(-c3ccccc3)c2=O)cc1C(=O)NCc1ccccn1	n	n	n	n	n	n
CCOc1ccc(NS(=O)(=O)c2ccc3[nH]cc(C(=O)NCCOC)c(=O)c3c2)cc1	n	n	n	n	n	n
CCCCCn1c(=O)[nH]c2cc(C(=O)N3CCN(Cc4ccc5c(c4)OCO5)CC3)ccc2c1=O	n	n	n	n	n	9.3
SMILES	ERa SRC1 inh	Fibroblast inh	HUVEC inhibit	ERa coact pot	ERb coact inh	H69AR inhibit
CC(N)C12CC3CC(C1)CC(C(C)N)(C3)C2 (configuration not stated)	n	n	n	n	n	n
C=CCn1c(SCC(=O)Nc2ccc(C(=O)OCC)cc2)nnc1-c1sc(N)nc1C	n	n	n	n	n	39
Cc1cc(NC(=O)CCC(=O)N(c2ccccc2)C(C(=O)NCC2CCCO2)c2cccnc2)no1 (configuration not stated)	n	n	n	n	n	n
Cc1ccc(OCc2nc(-c3ccccn3)n[nH]2)cc1	n	n	n	n	n	33.4
O=C(Nc1ccc2c(c1)OCO2)c1cc2ncc(Br)cn2n1	77[fluorescence artefact?]	n	n	n	67[fluorescence artefact?]	n
Cc1cc(Nc2nc3ccccc3nc2Cl)n(-c2ccccc2C)n1	n	n	n	n	n	17
O=C(O)CC(C(=O)Nc1ccc(Cl)c(Cl)c1)C1CCCO1 (configuration not stated)	n	n	n	n	n	n
c1coc(-c2nnc3sc(C4CCCCC4)nn23)c1	n	n	n	n	n	n
COc1ccc(/C=N/n2cc(-c3ccc(OC)cc3)nc2N)cc1	77[fluorescence artefact?]	n	n	n	n	25
CCn1c(NC(=O)Nc2ccccc2OC)nc2ccccc21	n	n	n	n	n	36
Cc1cc(C)c2ccc(C(=O)O)nc2c1O	n	n	n	n	n	38
O=C(c1ccccc1)[C@H]1[C@H](c2ccccc2)[C@@]2(N=C(c3ccccc3)OC2=O)C2c3ccccc3C=NN21 (some centres not stated)	n	n	n	n	n	n
CCn1c2ccccc2c2cc(NC(=O)CSc3nnc(-c4ccccc4OC)n3N)ccc21	n	n	n	n	n	x
Cc1cccc(N2C(=S)N=C(Nc3c(C)cccc3C)C23CCOC(C)(C)C3)c1 (configuration not stated)	n	n	n	n	n	n
CCOC(=O)c1oc2nc(C)c3c(c2c1N)CC(C)(C)OC3	n	n	n	n	n	n
Cc1cc(=O)[nH]c(SCC(=O)NCc2ccco2)n1	n	n	n	n	66	n
Cc1cccc(C)c1OCc1nnc(SCC(=O)Nc2nccs2)n1-c1ccccc1	n	n	n	n	n	19.7
CCCCCCNC(=O)c1c(O)c2cccc3c2n(c1=O)CCC3	n	n	n	n	n	n
COC(=O)c1ccccc1NC(=O)c1ccc(-c2ccccc2F)o1	n	n	n	n	n	13
Cc1nn(-c2ccc(Cl)cc2)c(N)c1C(O)(CSc1nccn1C)C(F)(F)F (configuration not stated)	n	n	n	n	n	n
CCOC(=O)NC1(NC(C)C)Oc2ccccc2O1	n	n	n	n	n	36
CCCc1nc(SCC(=O)N2CCCC2)c2ccccc2n1	n	n	n	n	n	38
CCOc1ccc(NCc2nnc(SCC(=O)Nc3cc(C)on3)n2-c2ccccc2OC)cc1	n	n	n	n	n	11.8
O=C(NCC(=O)N(Cc1cccs1)C(C(=O)NC1CCCC1)c1ccco1)c1cccs1 (configuration not stated)	n	n	n	n	n	n
Cc1cc(C)n(CC(O)COCc2ccco2)n1 (configuration not stated)	n	n	n	n	n	n
SMILES	ERa SRC1 inh	Fibroblast inh	HUVEC inhibit	ERa coact pot	ERb coact inh	H69AR inhibit
CCOc1ccc2nc(Cl)c(/C=C/C(=O)c3ccco3)cc2c1	n	n	n	n	n	8.9
Cc1ccccc1Nc1nnc(SCC(=O)NC(=O)NCc2ccco2)s1	75	n	n	n	56[fluorescence artefact?]	32
CCCSc1nc(N2CCOCC2)c2c(c1C#N)CCCC2	n	n	n	n	n	n
CCCCCNc1nc(NCCCO)c(C#N)c2c1CN(C)CC2	n	n	n	n	n	n
COc1ccc(N2CCN(C(=O)c3c(-c4ccccc4)noc3C)CC2)cc1	n	n	n	n	n	n
O=C1C(C=Nc2ccccc2)=C(O)c2ccccc21	n	n	n	n	n	n

Bioassay records: PubChem BioAssay, several laboratories
